Reference: ChEMBL document CHEMBL2177062, “Bile acid-based 1,2,4-trioxanes: synthesis and antimalarial assessment” (J Med Chem, 2012)
Calls of active or inactive are those of the source. The calls are words filed in the database; no cut-off is given here.

How the values were obtained:
[1] = test system: Plasmodium yoelii nigeriensis; test: Antimalarial activity in multidrug-resistant Plasmodium yoelii nigeriensis infected Swiss mouse assessed as suppression of parasitaemia at 12 mg/kg, po two devided dose daily for 4 days; type: functional
Procedure, shortened: (§1)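 Swiss mice of either sex (20 2 g) inoculated ip with 1 × 10⁶ MDR P. yoelii nigeriensis parasites on day 0. Five mice per dose, given oral doses in groundnut oil from day 0 to 3, twice daily. Parasitaemia read from thin blood smears on day 4. Suppression = [(C − T)/C] × 100 versus untreated controls. 100% means no parasites seen in 50 oil-immersion fields.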

[2] = test system: Plasmodium yoelii nigeriensis; test: Antimalarial activity in multidrug-resistant Plasmodium yoelii nigeriensis infected Swiss mouse assessed as suppression of parasitaemia at 48 mg/kg, po two devided dose daily for 4 days; type: functional; procedure, shortened: as §1
[3] = test system: Plasmodium yoelii nigeriensis; test: Antimalarial activity in multidrug-resistant Plasmodium yoelii nigeriensis infected Swiss mouse assessed as suppression of parasitaemia at 24 mg/kg, po two devided dose daily for 4 days; type: functional; procedure, shortened: as §1
[4] = Lipophilicity, log P of the compound; type: physicochemical; details: octanol/water
Procedure, shortened: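 log P calculated in silico, not measured experimentally.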

[5] = test system: Plasmodium yoelii nigeriensis; test: Antimalarial activity in multidrug-resistant Plasmodium yoelii nigeriensis infected Swiss mouse assessed as suppression of parasitaemia at 96 mg/kg, po two devided dose daily for 4 days; type: functional; procedure, shortened: as §1
[6] = test system: Plasmodium yoelii nigeriensis; test: Antimalarial activity in multidrug-resistant Plasmodium yoelii nigeriensis infected Swiss mouse assessed as disease cure at 48 mg/kg, po two devided dose daily for 4 days by 28 day survival assay; type: functional, organism-based; design: dose 48 mg/kg
Procedure, shortened: (§2)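 Swiss mice of either sex (20 2 g) inoculated ip with 1 × 10⁶ MDR P. yoelii nigeriensis (chloroquine-, mefloquine-, halofantrine-resistant) parasites on day 0. Five mice per dose. Oral dosing in groundnut oil (0.1 mL per dose) from day 0 to 3, as two divided doses daily. Thin blood smears on day 4, then twice weekly to day 28. Mice without patent infection by day 28 scored cured; % protection = fraction of mice cured. β-arteether as positive control.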

[7] = test system: Plasmodium yoelii nigeriensis; test: Antimalarial activity in multidrug-resistant Plasmodium yoelii nigeriensis infected Swiss mouse assessed as disease cure at 96 mg/kg, po two devided dose daily for 4 days by 28 day survival assay; type: functional; procedure, shortened: as §2
[8] = test system: Plasmodium yoelii nigeriensis; test: Antimalarial activity in multidrug-resistant Plasmodium yoelii nigeriensis infected Swiss mouse assessed as disease cure at 12 mg/kg, po two devided dose daily for 4 days by 28 day survival assay; type: functional, organism-based; design: dose 12 mg/kg; procedure, shortened: as §2
[9] = test system: Plasmodium yoelii nigeriensis; test: Antimalarial activity in multidrug-resistant Plasmodium yoelii nigeriensis infected Swiss mouse assessed as disease cure at 24 mg/kg, po two devided dose daily for 4 days by 28 day survival assay; type: functional; procedure, shortened: as §2

SMILES	Activity [1]	Activity [2]	Activity [3]	logP [4]	Activity ([5]; 96 mg/kg)	Activity [5]	Activity [6]	Activity [7]	Activity [8]	Activity [9]
C=C(c1ccccc1)[C@@H]1CO[C@@]2(CC[C@@]3(C)[C@H](CC[C@@H]4[C@@H]3CC[C@]3(C)[C@@H](O)CC[C@@H]43)C2)OO1 (relative stereo; form 2) [listing 1 of 2 here]	88.7%	100%	100%	6.44	100%					
C=C(c1ccc(F)cc1)[C@@H]1CO[C@@]2(CC[C@@]3(C)[C@H](CC[C@@H]4[C@@H]3CC[C@]3(C)[C@@H](O)CC[C@@H]43)C2)OO1 (relative stereo; form 2) [listing 1 of 2 here]	95.48%	100%	100%	6.66		100%				
C=C(c1ccc(Br)cc1)[C@@H]1CO[C@@]2(CC[C@@]3(C)[C@H](CC[C@@H]4[C@@H]3CC[C@]3(C)[C@@H](O)CC[C@@H]43)C2)OO1 (relative stereo; form 2) [listing 1 of 2 here]	44.5%	100%	100%	7.27	100%					
C=C(c1ccc(Br)cc1)[C@@H]1CO[C@@]2(CC[C@@]3(C)[C@H](CC[C@@H]4[C@@H]3CC[C@]3(C)[C@@H](O)CC[C@@H]43)C2)OO1 (relative stereo; form 2) [listing 2 of 2 here]							Active	Active	inactive	Active
C=C(c1ccc(F)cc1)[C@@H]1CO[C@@]2(CC[C@@]3(C)[C@H](CC[C@@H]4[C@@H]3CC[C@]3(C)[C@@H](O)CC[C@@H]43)C2)OO1 (relative stereo; form 2) [listing 2 of 2 here]							Active	Active	inactive	Active
C=C(c1ccccc1)[C@@H]1CO[C@@]2(CC[C@@]3(C)[C@H](CC[C@@H]4[C@@H]3CC[C@]3(C)[C@@H](O)CC[C@@H]43)C2)OO1 (relative stereo; form 2) [listing 2 of 2 here]							Active	Active	inactive	Active
